# Assay results as given in ChEMBL document CHEMBL1255475, “Mutant prevention concentrations of four carbapenems against gram-negative rods” (2010).
# Legend:
# Assay type in all cases: functional
# Escherichia coli [1] = experiment: Antibacterial activity against beta-lactamase-negative Escherichia coli E350 assessed as mutant prevention concentration after overnight incubation
# Klebsiella pneumoniae [2] = experiment: Antibacterial activity against beta-lactamase-positive ESBL-positive Klebsiella pneumoniae E476 assessed as mutant prevention concentration after overnight incubation
# Outline: (§1)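 Overnight growth on blood trypticase soy agar (35°C, air) was resuspended in 0.9% saline and counted on drug-free Mueller-Hinton agar. […] Colonies were retested by agar dilution to confirm mutants. MPC was the lowest concentration preventing resistant-mutant growth.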
# Klebsiella pneumoniae [3] = experiment: Antibacterial activity against beta-lactamase-positive ESBL-negative Klebsiella pneumoniae E479 assessed as mutant prevention concentration after overnight incubation; outline: as §1
# Escherichia coli [4] = experiment: Antibacterial activity against beta-lactamase-negative Escherichia coli E409 assessed as mutant prevention concentration after overnight incubation
# Klebsiella pneumoniae [5] = experiment: Antibacterial activity against beta-lactamase-negative Klebsiella pneumoniae E359 assessed as mutant prevention concentration after overnight incubation
# Klebsiella pneumoniae [6] = experiment: Antibacterial activity against beta-lactamase-positive ESBL-positive Klebsiella pneumoniae E478 assessed as mutant prevention concentration after overnight incubation; outline: as §1
# Pseudomonas aeruginosa [7] = experiment: Antibacterial activity against Pseudomonas aeruginosa P341 assessed as mutant prevention concentration after overnight incubation
# Escherichia coli [8] = experiment: Antibacterial activity against beta-lactamase-negative Escherichia coli E345 assessed as mutant prevention concentration after overnight incubation
# Klebsiella pneumoniae [9] = experiment: Antibacterial activity against beta-lactamase-positive ESBL-negative Klebsiella pneumoniae E477 assessed as mutant prevention concentration after overnight incubation; outline: as §1
# Escherichia coli [10] = experiment: Antibacterial activity against beta-lactamase-positive ESBL-negative Escherichia coli E483 assessed as mutant prevention concentration after overnight incubation; outline: as §1
# Pseudomonas aeruginosa [11] = experiment: Antibacterial activity against Pseudomonas aeruginosa P340 assessed as mutant prevention concentration after overnight incubation
# Klebsiella pneumoniae [12] = experiment: Antibacterial activity against beta-lactamase-positive ESBL-negative Klebsiella pneumoniae E473 assessed as mutant prevention concentration after overnight incubation; outline: as §1
# Klebsiella pneumoniae [13] = experiment: Antibacterial activity against beta-lactamase-negative Klebsiella pneumoniae E357 assessed as mutant prevention concentration after overnight incubation
# Pseudomonas aeruginosa [14] = experiment: Antibacterial activity against Pseudomonas aeruginosa P363 assessed as mutant prevention concentration after overnight incubation
# Pseudomonas aeruginosa [15] = experiment: Antibacterial activity against Pseudomonas aeruginosa P369 assessed as mutant prevention concentration after overnight incubation
# Acinetobacter baumannii [16] = experiment: Antibacterial activity against Acinetobacter baumannii A885 assessed as mutant prevention concentration after overnight incubation
# Escherichia coli [17] = experiment: Antibacterial activity against beta-lactamase-positive ESBL-positive Escherichia coli E450 assessed as mutant prevention concentration after overnight incubation; outline: as §1
# Escherichia coli [18] = experiment: Antibacterial activity against beta-lactamase-positive ESBL-positive Escherichia coli E446 assessed as mutant prevention concentration after overnight incubation; outline: as §1
# Escherichia coli [19] = experiment: Antibacterial activity against beta-lactamase-negative Escherichia coli E344 assessed as mutant prevention concentration after overnight incubation
# Klebsiella pneumoniae [20] = experiment: Antibacterial activity against beta-lactamase-positive ESBL-negative Klebsiella pneumoniae E474 assessed as mutant prevention concentration after overnight incubation; outline: as §1
# Pseudomonas aeruginosa [21] = experiment: Antibacterial activity against Pseudomonas aeruginosa P365 assessed as mutant prevention concentration after overnight incubation
# Klebsiella pneumoniae [22] = experiment: Antibacterial activity against beta-lactamase-negative Klebsiella pneumoniae E358 assessed as mutant prevention concentration after overnight incubation
# Acinetobacter baumannii [23] = experiment: Antibacterial activity against Acinetobacter baumannii A910 assessed as mutant prevention concentration after overnight incubation
# Escherichia coli [24] = experiment: Antibacterial activity against beta-lactamase-negative Escherichia coli E347 assessed as mutant prevention concentration after overnight incubation
# Acinetobacter baumannii [25] = experiment: Antibacterial activity against Acinetobacter baumannii A897 assessed as mutant prevention concentration after overnight incubation
# Escherichia coli [26] = experiment: Antibacterial activity against beta-lactamase-negative Escherichia coli E425 assessed as mutant prevention concentration after overnight incubation
# Escherichia coli [27] = experiment: Antibacterial activity against beta-lactamase-negative Escherichia coli E424 assessed as mutant prevention concentration after overnight incubation
# Escherichia coli [28] = experiment: Antibacterial activity against beta-lactamase-positive ESBL-positive Escherichia coli E452 assessed as mutant prevention concentration after overnight incubation; outline: as §1
# Pseudomonas aeruginosa [29] = experiment: Antibacterial activity against Pseudomonas aeruginosa P370 assessed as mutant prevention concentration after overnight incubation
# Escherichia coli [30] = experiment: Antibacterial activity against beta-lactamase-positive ESBL-negative Escherichia coli E437 assessed as mutant prevention concentration after overnight incubation; outline: as §1
# Acinetobacter baumannii [31] = experiment: Antibacterial activity against Acinetobacter baumannii A884 assessed as mutant prevention concentration after overnight incubation
# Acinetobacter baumannii [32] = experiment: Antibacterial activity against Acinetobacter baumannii A894 assessed as mutant prevention concentration after overnight incubation
# Klebsiella pneumoniae [33] = experiment: Antibacterial activity against beta-lactamase-positive ESBL-negative Klebsiella pneumoniae E479 incubated up to 7 days by agar dilution method; conditions: E479, 168 h
# Outline: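 MPC determination: overnight cultures on blood trypticase soy agar at 35°C in air were resuspended in 0.9% saline, and CFU were counted on drug-free Mueller-Hinton agar. […] Growth was retested by agar dilution to confirm mutants. MPC was the lowest concentration preventing resistant-mutant growth.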
# Escherichia coli [34] = experiment: Antibacterial activity against beta-lactamase-negative Escherichia coli E409 […] by agar dilution method
# Klebsiella pneumoniae [35] = experiment: Antibacterial activity against beta-lactamase-positive ESBL-positive Klebsiella pneumoniae E476 incubated up to 7 days by agar dilution method; conditions: E476, 168 h
# Escherichia coli [36] = experiment: Antibacterial activity against beta-lactamase-positive ESBL-positive Escherichia coli E458 incubated up to 7 days by agar dilution method; conditions: E458, 168 h
# Outline: (§2)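 MIC by CLSI agar dilution, with quality-control strains in each run. Beta-lactamase status was set by 30 μg cefazolin Kirby-Bauer disk diffusion. ESBL status was set by cefotaxime and ceftazidime disks (30 μg) with and without clavulanic acid (10 μg).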
# Escherichia coli [37] = experiment: Antibacterial activity against beta-lactamase-positive ESBL-positive Escherichia coli E452 incubated up to 7 days by agar dilution method; conditions: E452, 168 h; outline: as §2
# Klebsiella pneumoniae [38] = experiment: Antibacterial activity against beta-lactamase-positive ESBL-negative Klebsiella pneumoniae E477 incubated up to 7 days by agar dilution method; conditions: E477, 168 h
# Escherichia coli [39] = experiment: Antibacterial activity against beta-lactamase-negative Escherichia coli E347 incubated up to 7 days by agar dilution method; conditions: E347, 168 h
# Klebsiella pneumoniae [40] = experiment: Antibacterial activity against beta-lactamase-negative Klebsiella pneumoniae E360 incubated up to 7 days by agar dilution method; conditions: E360, 168 h
# Escherichia coli [41] = experiment: Antibacterial activity against beta-lactamase-positive ESBL-positive Escherichia coli E450 incubated up to 7 days by agar dilution method; conditions: E450, 168 h; outline: as §2
# Escherichia coli [42] = experiment: Antibacterial activity against beta-lactamase-positive ESBL-negative Escherichia coli E483 […] by agar dilution method
# Klebsiella pneumoniae [43] = experiment: Antibacterial activity against beta-lactamase-positive ESBL-positive Klebsiella pneumoniae E457 incubated up to 7 days by agar dilution method; conditions: E457, 168 h; outline: as §2
# Escherichia coli [44] = experiment: Antibacterial activity against beta-lactamase-positive ESBL-positive Escherichia coli E465 incubated up to 7 days by agar dilution method; conditions: E465, 168 h; outline: as §2
# Klebsiella pneumoniae [45] = experiment: Antibacterial activity against beta-lactamase-positive ESBL-negative Klebsiella pneumoniae E473 incubated up to 7 days by agar dilution method; conditions: E473, 168 h
smiles,measurement,setting,value
C[C@@H](O)[C@H]1C(=O)N2C(C(=O)O)=C(SCCNC=N)C[C@H]12 [IMIPENEM ANHYDROUS],MPC,Escherichia coli [1],2 µg/mL
same,MPC,Klebsiella pneumoniae [2],>16 µg/mL
same,MPC,Klebsiella pneumoniae [3],32 µg/mL
same,MPC,Escherichia coli [4],1 µg/mL
same,MPC,Klebsiella pneumoniae [5],1 µg/mL
same,MPC,Klebsiella pneumoniae [6],16 µg/mL
same,MPC,Pseudomonas aeruginosa [7],32 µg/mL
same,MPC,Escherichia coli [8],0.5 µg/mL
same,MPC,Klebsiella pneumoniae [9],32 µg/mL
same,MPC,Escherichia coli [10],4 µg/mL
same,MPC,Pseudomonas aeruginosa [11],2 µg/mL
same,MPC,Klebsiella pneumoniae [12],16 µg/mL
same,MPC,Klebsiella pneumoniae [13],1 µg/mL
same,MPC,Pseudomonas aeruginosa [14],32 µg/mL
same,MPC,Pseudomonas aeruginosa [15],32 µg/mL
same,MPC,Acinetobacter baumannii [16],8 µg/mL
same,MPC,Escherichia coli [17],0.5 µg/mL
same,MPC,Escherichia coli [18],2 µg/mL
same,MPC,Escherichia coli [19],0.5 µg/mL
same,MPC,Klebsiella pneumoniae [20],16 µg/mL
same,MPC,Pseudomonas aeruginosa [21],16 µg/mL
same,MPC,Klebsiella pneumoniae [22],0.5 µg/mL
same,MPC,Acinetobacter baumannii [23],8 µg/mL
same,MPC,Escherichia coli [24],0.5 µg/mL
same,MPC,Acinetobacter baumannii [25],1 µg/mL
same,MPC,Escherichia coli [26],0.5 µg/mL
same,MPC,Escherichia coli [27],0.5 µg/mL
same,MPC,Escherichia coli [28],0.5 µg/mL
same,MPC,Pseudomonas aeruginosa [29],16 µg/mL
same,MPC,Escherichia coli [30],1 µg/mL
same,MPC,Acinetobacter baumannii [31],4 µg/mL
same,MPC,Acinetobacter baumannii [32],1 µg/mL
C[C@@H](O)[C@H]1C(=O)N2C(C(=O)O)=C(S[C@@H]3CN[C@H](C(=O)N(C)C)C3)[C@H](C)[C@H]12 [MEROPENEM],MIC,Klebsiella pneumoniae [33],8 µg/mL
same,MIC,Escherichia coli [34],0.03 µg/mL
same,MPC,Escherichia coli [1],0.06 µg/mL
same,MPC,Klebsiella pneumoniae [2],>64 µg/mL
same,MPC,Klebsiella pneumoniae [3],32 µg/mL
same,MPC,Escherichia coli [4],0.06 µg/mL
same,MPC,Klebsiella pneumoniae [5],0.125 µg/mL
same,MIC,Klebsiella pneumoniae [35],4 µg/mL
same,MPC,Klebsiella pneumoniae [6],8 µg/mL
same,MPC,Pseudomonas aeruginosa [7],8 µg/mL
same,MPC,Escherichia coli [8],0.06 µg/mL
same,MIC,Escherichia coli [36],0.03 µg/mL
same,MPC,Klebsiella pneumoniae [9],8 µg/mL
same,MPC,Escherichia coli [10],4 µg/mL
same,MPC,Pseudomonas aeruginosa [11],4 µg/mL
same,MIC,Escherichia coli [37],0.03 µg/mL
same,MPC,Klebsiella pneumoniae [12],16 µg/mL
same,MIC,Klebsiella pneumoniae [38],2 µg/mL
same,MPC,Klebsiella pneumoniae [13],0.125 µg/mL
same,MPC,Pseudomonas aeruginosa [14],>8 µg/mL
same,MPC,Pseudomonas aeruginosa [15],>4 µg/mL
same,MIC,Escherichia coli [39],0.03 µg/mL
same,MIC,Klebsiella pneumoniae [40],0.03 µg/mL
same,MPC,Acinetobacter baumannii [16],8 µg/mL
same,MPC,Escherichia coli [17],0.06 µg/mL
same,MPC,Escherichia coli [18],0.125 µg/mL
same,MPC,Escherichia coli [19],0.03 µg/mL
same,MPC,Klebsiella pneumoniae [20],16 µg/mL
same,MPC,Pseudomonas aeruginosa [21],8 µg/mL
same,MIC,Escherichia coli [41],0.03 µg/mL
same,MIC,Escherichia coli [42],0.5 µg/mL
same,MPC,Klebsiella pneumoniae [22],0.06 µg/mL
same,MPC,Acinetobacter baumannii [23],4 µg/mL
same,MPC,Escherichia coli [24],0.06 µg/mL
same,MPC,Acinetobacter baumannii [25],1 µg/mL
same,MIC,Klebsiella pneumoniae [43],0.06 µg/mL
same,MPC,Escherichia coli [26],0.06 µg/mL
same,MIC,Escherichia coli [44],0.06 µg/mL
same,MPC,Escherichia coli [27],0.06 µg/mL
same,MPC,Escherichia coli [28],0.06 µg/mL
same,MPC,Pseudomonas aeruginosa [29],>4 µg/mL
same,MPC,Escherichia coli [30],0.125 µg/mL
same,MIC,Klebsiella pneumoniae [45],2 µg/mL
same,MPC,Acinetobacter baumannii [31],8 µg/mL
same,MPC,Acinetobacter baumannii [32],2 µg/mL
